XBP1 UPR activ – activators of adaptive XBP1 UPR arm, primary screen, cell-based, CHO-XBP1 luciferase reporter, luminescence, uHTS | IRE1-XBP1 UPR activation; percent of tunicamycin response, DMSO as zero | activation, % at 20 µM | hit rate 0.33% among 330,000 | AID 463104, 2010;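 active means versus positive control, 20 µM dose yields 30% or more activation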;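 further: 100% = tunicamycin at 10 µg/mL and 0% = DMSO only wells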
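Signal: luciferase luminescence; Assay system: CHO-XBP1 luciferase reporter cells; Amount: one thousand reporter cells per well; Dosing: 20 µM single concentration, DMSO 1%; Benchmarks: high control tunicamycin 10 µg/mL final, low control DMSO vehicle only; Schedule: 6 h compound exposure at 37 °C, 5% CO2; Evaluation: percent activation relative to tunicamycin reference.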
CSC inhib – cancer stem cell viability inhibitors, primary screen, luminescence. hit rate 1.1% among 300,000. cancer stem cell-like cells viability. inhibition, % at 7.5 µM; in the data active means inhibition above about 75%; tested in HMLE shEcad cells
Mdm2-MdmX inh – inhibitors of human Mdm2-MdmX association, primary screen, cell-based, luminescence, split luciferase, SaOS-2, uHTS | Protein Mdm4 (Homo sapiens) + E3 ubiquitin-protein ligase Mdm2 (Homo sapiens), … | SaOS-2 split-luciferase Mdm2/MdmX complementation | inhibition, % at 8 µM | hit rate 3% among 330,000 | AID 485346, 2010;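 active means inhibition of at least 50% at 8 µM in the primary screen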
Target sequence (O15151 whole entry, looked up): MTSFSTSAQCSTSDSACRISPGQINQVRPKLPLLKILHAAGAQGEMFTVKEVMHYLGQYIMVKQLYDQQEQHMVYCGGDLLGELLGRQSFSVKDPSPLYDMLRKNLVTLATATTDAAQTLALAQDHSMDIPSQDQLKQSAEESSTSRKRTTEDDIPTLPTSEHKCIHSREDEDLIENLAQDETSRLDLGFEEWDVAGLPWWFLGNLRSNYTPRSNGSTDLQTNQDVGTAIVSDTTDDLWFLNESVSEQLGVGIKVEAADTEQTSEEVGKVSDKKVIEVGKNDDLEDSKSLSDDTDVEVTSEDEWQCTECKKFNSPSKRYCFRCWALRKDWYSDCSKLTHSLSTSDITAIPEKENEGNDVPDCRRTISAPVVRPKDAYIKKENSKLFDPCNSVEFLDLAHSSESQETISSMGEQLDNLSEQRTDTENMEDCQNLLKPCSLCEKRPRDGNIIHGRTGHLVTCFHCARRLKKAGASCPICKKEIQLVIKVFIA
Target sequence (Q00987 whole entry, looked up): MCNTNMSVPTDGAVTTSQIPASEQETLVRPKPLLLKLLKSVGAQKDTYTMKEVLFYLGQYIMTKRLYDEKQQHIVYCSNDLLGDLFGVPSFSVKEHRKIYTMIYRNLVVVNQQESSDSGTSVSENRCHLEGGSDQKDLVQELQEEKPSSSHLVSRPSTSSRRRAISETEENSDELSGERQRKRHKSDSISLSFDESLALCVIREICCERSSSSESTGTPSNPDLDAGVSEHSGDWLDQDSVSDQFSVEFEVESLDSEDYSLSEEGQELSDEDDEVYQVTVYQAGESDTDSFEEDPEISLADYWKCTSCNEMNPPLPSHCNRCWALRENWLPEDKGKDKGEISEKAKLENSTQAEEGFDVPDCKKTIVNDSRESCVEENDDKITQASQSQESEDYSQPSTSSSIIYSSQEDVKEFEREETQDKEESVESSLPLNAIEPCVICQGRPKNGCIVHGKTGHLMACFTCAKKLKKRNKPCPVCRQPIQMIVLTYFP
Beta apoptosis – inhibitors of cytokine-induced beta cell apoptosis, primary screen, luminescence | INS-1E cytokine-induced death, ATP luminescence, 48 h; percent of positive-control rescue, neutral wells zero | protection from apoptosis, % (test concentration not listed) | hit rate 0.8% among 300,000;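 active means Every replicate reaches about 75%, or at least half do and their mean reaches it too, limit read from the data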;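 further: 0% = cytokine-treated negative control wells and 100% = positive control rescue; higher means more ATP so stronger rescue from cytokine killing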
UPR CHOP act – activators of apoptotic CHOP UPR arm, primary screen, cell-based, CHO-CHOP luciferase reporter, luminescence, uHTS. hit rate 0.34% among 330,000. UPR activation; percent of tunicamycin response over DMSO baseline. activation, % at 10 µM;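 active means at 10 µM dose, activation of 40% or more, normalized to positive control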;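 further: 100% = tunicamycin at 10 µg/mL and 0% = DMSO alone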
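System: CHO-CHOP luciferase reporter cell line | Buffer or medium: F12 medium containing 10% fetal bovine serum | Doses: One dose, 10 µM in 0.5% DMSO | Times: 6 h compound exposure at 37 °C after overnight seeding | Signal: Luciferase luminescence | Read-out: % activation vs tunicamycin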
T cruzi inh – inhibitors of intracellular T. cruzi growth, primary screen, luminescence, NIH3T3 host cells; inhibition, % (no concentration beside the values); T. cruzi beta-gal in NIH3T3, 90 h; AID 1885, 2009; hit rate 1.4% among 300,000;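 active means mean inhibition across valid replicates above about 55%, limit read from the data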;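 further: signal also drops with host cell toxicity which is not excluded here; 0% = plate median of DMSO wells and 100% = zero luminescence signal; higher percent means less beta-gal luminescence so fewer parasites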
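System – NIH/3T3 host cells with β-galactosidase reporter T. cruzi · Doses – single 50 nL compound addition per well in DMSO · Reagent – 5000 T. cruzi trypomastigotes/well · Medium – Low-serum DMEM with 2% FBS · Timing – ≥90 h infection period, 3 h prior cell attachment · Evaluation – parasite load inhibition, % · Technique – GalScreen luminescence, 60 min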
Mdm2-MdmX conf – Mdm2-MdmX complex disruptors, retested hits, confirmation, luminescence, single concentration; shares compounds with Mdm2-MdmX inh; Mdm2-MdmX binding, luminescent assay; inhibition, % at 8 µM; hit rate 55% among 10,000; in the data active means inhibition above about 40%
FLuc counter – full-length luciferase signal inhibition, confirmation, counter-screen for Mdm2/MdmX interaction inhibitor project, cell-based, single concentration, SaOS-2; shares compounds with Mdm2-MdmX inh; SaOS-2 full-length luciferase counterscreen, luminescence; inhibition, % at 8 µM; hit rate 77% among 6,200; AID 504607, 2011;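 active means mean inhibition at 8 µM reaching about 37%, which flags the compound as non-specific, limit read from the data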;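 further: p53-null SaOS-2 cells with luciferase driven by a doxycycline-inducible promoter; compound on cells about two nights before reading with doxycycline added after day one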
Starred values were filed as active, the others as inactive; ? = inconclusive; . = no result given. Hits are enriched below; roughly 5% of the tested compounds scored in any of these assays.

SMILES	XBP1 UPR activ	CSC inhib	Mdm2-MdmX inh	Beta apoptosis	UPR CHOP act	T cruzi inh	Mdm2-MdmX conf	others
O=C(N/N=C/c1c(O)ccc2ccccc12)Nc1ccccc1	2	15	30	3	1	2	.
Cc1ccc(CSc2ncn(-c3ccccc3)n2)cc1	4	11	-13	.	1	11	.
C/C(=N\NC(=O)c1ccccc1O)C1CC1	-5	-3	52*	10	3	-16	17
COc1cc(CN2CCCC(CO)(Cc3cccc(Cl)c3)C2)cc(OC)c1O (stereo not drawn)	0	-9	18	.	0	15	.
Cc1cccc(NC(=O)c2nc[nH]c2C(=O)NC2CCN(C(=O)OC(C)(C)C)CC2)c1	1	?	55*	3	4	.	26
Cc1ccc(-n2c(-c3ccco3)nc3nc4ccccc4nc32)cc1	-1	-8	4	-1	1	13	.
CSc1ccccc1C(=O)NCc1ccc(C)cc1	3	-11	8	-1	1	-9	.
Cn1c(CCC(=O)OCC(=O)NCc2ccc3c(c2)OCO3)nc(=O)c2ccccc21	3	-2	-4	-3	0	5	.
O=c1cc(-c2ccccc2)[nH]n1-c1nc2ccccc2[nH]1	18	112*	95*	34	27	-17	25
CN(C)c1nc(N)c2ncc(=S)[nH]c2n1	-5	3	4	.	-2	-10	.
O=C(COc1ccccc1F)Nc1cc(S(=O)(=O)N2CCOCC2)ccc1N1CCOCC1	-3	13	-27	-4	1	11	.
CCCN1CCN(CCCNC(=S)Nc2ccc3nc(N4CCN(CC)CC4)cc(C)c3c2)CC1	-4	44	29	-4	-2	-15	.
CCc1ccc(CCC(=O)Nc2ccc(Cl)cc2)o1	2	7	16	-1	3	0	.
COc1cc(/C=C2\N=C(c3ccccc3)NNC2=O)cc(OC)c1OC	12	.	61*	.	-1	-17	54*	FLuc counter=64*
CCOc1cc(N(CC)CC)ccc1/C=C(/C#N)c1nc2ccccc2[nH]1	10	65	51*	19	6	?	47*	FLuc counter=92*
CN(C)CCCN(Cc1cc2cc3c(cc2[nH]c1=O)OCO3)C(=S)Nc1ccccc1	0	-6	6	-9	-1	19	.
CCCOP(=O)(c1ccc(N(C)C)cc1)C(O)c1ccc(Cl)cc1Cl (stereo not drawn)	-5	-2	-16	-10	-2	-2	.
CCOc1ccc(-n2nnnc2SCC(=O)c2ccccc2)cc1	2	21	68*	-9	0	-8	15
Cc1csc2c(N(C)CCO)ncnc12	3	-9	7	1	0	-1	.
Cc1ccc(C2CC(C(F)F)n3ncc(C(=O)Nc4c(C)nn(Cc5c(F)cccc5Cl)c4C)c3N2)cc1 (stereo not drawn)	-1	23	70*	-1	1	?	26
CCOC(=O)[C@H]1[C@H]2COc3ccc(Br)cc3[C@@H]2N2C(=O)c3cc(F)c(F)cc3NC(=O)[C@@]12C	7	1	25	5	2	.	.
CC(=O)N1CCc2cc(S(=O)(=O)N3c4ccccc4CC3C)ccc21 (stereo not drawn)	4	-6	61*	12	0	3	54*	FLuc counter=58*
CC(=O)Nc1ccc(Br)c2ccccc12	0	-1	25	3	-2	-18	.
Cc1cccn2c(=O)c3cc(C(=O)NCCC4=CCCCC4)n(C)c3nc12	10	-1	55*	2	1	0	12
COc1ccc2c(c1)sc1nc(-c3ccccc3)cn12	-11	91*	84*	35	-10	5	70*	FLuc counter=114*
SMILES	XBP1 UPR activ	CSC inhib	Mdm2-MdmX inh	Beta apoptosis	UPR CHOP act	T cruzi inh	Mdm2-MdmX conf	others
COC(=O)c1ccc(-c2nc(CN3CCCN(C(=O)c4ccco4)CC3)c(C)o2)cc1	-6	4	6	-3	2	19	.
COC(=O)c1[nH]c2ccc(Br)cc2c1NC(=O)CN1CCCc2ccccc21	0	-11	53*	0	0	29	26
CN(C)CCCNC(=O)C[C@H]1C[C@H](C(=O)N2CCCCC2)[C@@]2(CCc3ccccc3)c3[nH]c4ccc(Cl)cc4c3CCN2C1=O	15	.	97*	.	6	.	91*	FLuc counter=51*
COc1ccccc1-c1cc(C(=O)N/N=C/c2cccs2)c2ccccc2n1	-4	26	66*	4	1	1	35
C=CCn1c(CNc2ccc(C)cc2)nnc1SCC(=O)N/N=C/c1ccc(O)cc1O	0	106*	57*	1	-1	19	56*	FLuc counter=36
O=C1/C(=C\c2cc(Br)cc(Br)c2O)SC(=S)N1Cc1ccccc1	-2	78*	91*	0	-1	8	79*	FLuc counter=37*
O=C1Nc2cccnc2N(C(=O)CCl)c2ccccc21	-5	-3	68*	-15	3	2	50*	FLuc counter=31
O=C(CCS(=O)(=O)c1ccc(Br)s1)Nc1ccccc1Br	5	11	-5	4	2	11	.
COc1ccc(C(=O)NNC(=O)c2cc3ccccc3cc2O)cc1	-5	24	50*	1	-1	-6	39
COc1cc([C@@H]2c3cc4c(cc3[C@@H](NC3CCN(Cc5ccccc5)CC3)[C@H]3COC(=O)[C@H]23)OCO4)cc(OC)c1O	.	.	.	.	.	24	.
Cc1[nH]n(-c2ccccc2)c(=O)c1N=Nc1ccccc1O	-1	.	59*	.	3	47	58*	FLuc counter=42*
CCc1ccc(CNC(=O)C2CCC(=O)N(CCc3ccc(Cl)cc3)C2)nc1 (stereo not drawn)	-4	12	13	-5	1	7	.
